Converted amounts (≈) assume the structure as drawn.
Assays:
Assay type in all cases: functional
Candida albicans [1] = assay: Antifungal activity against Candida albicans IHEM 374 at 0.1 mg/uL per disc after 24 hrs by disc diffusion test
[2] = Antifungal activity against Rhodotorula bogoriensis MUCL 11796 after 24 hrs by microdilution method
Outline: (§1)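 Broth microdilution used stock inocula in saline at 0.5 McFarland. A log2 dilution series (0–500 mg/L) was made in double-concentration RPMI-1640 with glutamine and a pH indicator, without bicarbonate. Plates were incubated at 37 °C without agitation: C. albicans and R. bogoriensis 24 h, A. flavus 48 h, F. solani 72 h. Absorbance was read at 530 nm to give the MIC.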

Aspergillus flavus [3] = assay: Antifungal activity against Aspergillus flavus ATCC 44310 after 48 to 72 hrs by microdilution method; outline: as §1
Candida albicans [4] = assay: Antifungal activity against Candida albicans IHEM 374 after 24 hrs by microdilution method; conditions: IHEM 374, 24 h; outline: as §1
[5] = Antifungal activity against Rhodotorula bogoriensis MUCL 11796 at 0.1 mg/uL per disc after 24 hrs by disc diffusion test
Fusarium solani [6] = assay: Antifungal activity against Fusarium solani CBS 230.34 at 0.1 mg/uL per disc after 48 hrs by disc diffusion test
Aspergillus flavus [7] = assay: Antifungal activity against Aspergillus flavus ATCC 44310 at 0.1 mg/uL per disc after 48 hrs by disc diffusion test
Fusarium solani [8] = assay: Antifungal activity against Fusarium solani CBS 230.34 after 48 to 72 hrs by microdilution method; outline: as §1

Compound: CCN(CC)CCC(C)COc1c(I)cc(Cl)c2cccnc12 (centres undefined)
- diameter of the inhibition zone (DIZ) (Candida albicans [1]): 7 mm
- MIC [2]: 0.25 µg/mL (≈ 0.56 µM)
- MIC (Aspergillus flavus [3]): 4 µg/mL (≈ 8.95 µM)
- MIC (Candida albicans [4]): 4 µg/mL (≈ 8.95 µM)
- inhibition zone (IZ) [5]: 30 mm
- diameter of the inhibition zone (DIZ) (Fusarium solani [6]): 0 mm
- diameter of the inhibition zone (DIZ) (Aspergillus flavus [7]): 10 mm

Compound: CCN(CC)CCC(C)COc1c(I)cc(I)c2cccnc12 (centres undefined)
- diameter of the inhibition zone (DIZ) (Candida albicans [1]): 12 mm
- MIC [2]: 0.5 µg/mL (≈ 0.929 µM)
- MIC (Aspergillus flavus [3]): 4 µg/mL (≈ 7.43 µM)
- MIC (Candida albicans [4]): 0.5 µg/mL (≈ 0.929 µM)
- inhibition zone (IZ) [5]: 26 mm
- diameter of the inhibition zone (DIZ) (Fusarium solani [6]): 0 mm
- diameter of the inhibition zone (DIZ) (Aspergillus flavus [7]): 7 mm

Compound: Clc1ccc(CNCCCCOc2ccc3ncccc3c2)cc1
- diameter of the inhibition zone (DIZ) (Candida albicans [1]): 0 mm
- inhibition zone (IZ) [5]: 0 mm
- diameter of the inhibition zone (DIZ) (Fusarium solani [6]): 0 mm
- diameter of the inhibition zone (DIZ) (Aspergillus flavus [7]): 0 mm

Compound: CCN(CC)CCCCOc1ccc(Cl)c2cccnc12
- diameter of the inhibition zone (DIZ) (Candida albicans [1]): 12 mm
- inhibition zone (IZ) [5]: 0 mm
- diameter of the inhibition zone (DIZ) (Fusarium solani [6]): 0 mm
- diameter of the inhibition zone (DIZ) (Aspergillus flavus [7]): 0 mm

Compound: CC(CCNCc1ccc(Cl)cc1)COc1cccc2ncccc12 (centres undefined)
- diameter of the inhibition zone (DIZ) (Candida albicans [1]): 0 mm
- inhibition zone (IZ) [5]: 7 mm
- diameter of the inhibition zone (DIZ) (Fusarium solani [6]): 0 mm
- diameter of the inhibition zone (DIZ) (Aspergillus flavus [7]): 0 mm

Compound: CCN(CC)CCC(C)COc1c(Cl)cc(Cl)c2cccnc12 (centres undefined)
- diameter of the inhibition zone (DIZ) (Candida albicans [1]): 10 mm
- MIC [2]: 0.25 µg/mL (≈ 0.704 µM)
- MIC (Aspergillus flavus [3]): 0.5 µg/mL (≈ 1.41 µM)
- MIC (Candida albicans [4]): 0.5 µg/mL (≈ 1.41 µM)
- inhibition zone (IZ) [5]: 32 mm
- diameter of the inhibition zone (DIZ) (Fusarium solani [6]): 0 mm
- diameter of the inhibition zone (DIZ) (Aspergillus flavus [7]): 12 mm

Compound: Clc1ccc(CNCCCCOc2ccc(Cl)c3cccnc23)cc1
- diameter of the inhibition zone (DIZ) (Candida albicans [1]): 8 mm
- inhibition zone (IZ) [5]: 30 mm
- diameter of the inhibition zone (DIZ) (Fusarium solani [6]): 0 mm
- diameter of the inhibition zone (DIZ) (Aspergillus flavus [7]): 0 mm

Compound: CCN(CC)CCCCOc1cccc2ncccc12
- diameter of the inhibition zone (DIZ) (Candida albicans [1]): 0 mm
- inhibition zone (IZ) [5]: 0 mm
- diameter of the inhibition zone (DIZ) (Fusarium solani [6]): 0 mm
- diameter of the inhibition zone (DIZ) (Aspergillus flavus [7]): 0 mm

Compound: Clc1ccc(CNCCCCOc2cccc3ncccc23)cc1
- diameter of the inhibition zone (DIZ) (Candida albicans [1]): 0 mm
- inhibition zone (IZ) [5]: 0 mm
- diameter of the inhibition zone (DIZ) (Fusarium solani [6]): 0 mm
- diameter of the inhibition zone (DIZ) (Aspergillus flavus [7]): 0 mm

Compound: CCN(CC)CCC(C)COc1c(Cl)cc(Cl)c2ccc(C)nc12 (centres undefined)
- diameter of the inhibition zone (DIZ) (Candida albicans [1]): 20 mm
- MIC [2]: 0.12 µg/mL (≈ 0.325 µM)
- MIC (Aspergillus flavus [3]): 0.5 µg/mL (≈ 1.35 µM)
- MIC (Candida albicans [4]): 0.25 µg/mL (≈ 0.677 µM)
- inhibition zone (IZ) [5]: 30 mm
- diameter of the inhibition zone (DIZ) (Fusarium solani [6]): 20 mm
- diameter of the inhibition zone (DIZ) (Aspergillus flavus [7]): 10 mm
- MIC (Fusarium solani [8]): 0.5 µg/mL (≈ 1.35 µM)

Compound: CCN(CC)CCCCOc1ccc2ncccc2c1
- diameter of the inhibition zone (DIZ) (Candida albicans [1]): 0 mm
- inhibition zone (IZ) [5]: 0 mm
- diameter of the inhibition zone (DIZ) (Fusarium solani [6]): 0 mm
- diameter of the inhibition zone (DIZ) (Aspergillus flavus [7]): 0 mm

Compound: CC(CCNCc1ccc(Cl)cc1)COc1cccc2cccnc12 (centres undefined)
- diameter of the inhibition zone (DIZ) (Candida albicans [1]): 0 mm
- inhibition zone (IZ) [5]: 15 mm
- diameter of the inhibition zone (DIZ) (Fusarium solani [6]): 0 mm
- diameter of the inhibition zone (DIZ) (Aspergillus flavus [7]): 0 mm

Compound: CCN(CC)CCC(C)COc1cccc2cccnc12 (centres undefined)
- diameter of the inhibition zone (DIZ) (Candida albicans [1]): 0 mm
- inhibition zone (IZ) [5]: 0 mm
- diameter of the inhibition zone (DIZ) (Fusarium solani [6]): 0 mm
- diameter of the inhibition zone (DIZ) (Aspergillus flavus [7]): 0 mm

Compound: CCN(CC)CCC(C)COc1c(Br)cc(Br)c2cccnc12 (centres undefined)
- diameter of the inhibition zone (DIZ) (Candida albicans [1]): 20 mm
- MIC [2]: 0.5 µg/mL (≈ 1.13 µM)
- MIC (Aspergillus flavus [3]): 2 µg/mL (≈ 4.5 µM)
- MIC (Candida albicans [4]): 0.25 µg/mL (≈ 0.563 µM)
- inhibition zone (IZ) [5]: 28 mm
- diameter of the inhibition zone (DIZ) (Fusarium solani [6]): 0 mm
- diameter of the inhibition zone (DIZ) (Aspergillus flavus [7]): 7 mm

Compound: CCN(CC)CCCCOc1cccc2cccnc12
- diameter of the inhibition zone (DIZ) (Candida albicans [1]): 0 mm
- inhibition zone (IZ) [5]: 0 mm
- diameter of the inhibition zone (DIZ) (Fusarium solani [6]): 0 mm
- diameter of the inhibition zone (DIZ) (Aspergillus flavus [7]): 0 mm

Compound: CC(CCNCc1ccc(Cl)cc1)COc1c(I)cc(I)c2cccnc12 (centres undefined)
- diameter of the inhibition zone (DIZ) (Candida albicans [1]): 7 mm
- inhibition zone (IZ) [5]: 10 mm
- diameter of the inhibition zone (DIZ) (Fusarium solani [6]): 0 mm
- diameter of the inhibition zone (DIZ) (Aspergillus flavus [7]): 0 mm

Compound: CCN(CC)CCCCOc1c(I)cc(Cl)c2cccnc12
- diameter of the inhibition zone (DIZ) (Candida albicans [1]): 0 mm
- inhibition zone (IZ) [5]: 14 mm
- diameter of the inhibition zone (DIZ) (Fusarium solani [6]): 0 mm
- diameter of the inhibition zone (DIZ) (Aspergillus flavus [7]): 7 mm
